Values joined by “and” are separate entries in the source; they are usually repeats but may differ in a detail not shown here. Equal values may be shown once.
Tested on: HEK-293T
Assay: Multiplex assay against HEK293T
Assay type: toxicity, cell-based
Settings: human
Method in brief: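 Four dyes were applied at seeding to live cells: Hoechst33342, BioTracker Green Microtubule Cytoskeleton Dye, MitoTracker Red and Annexin V Alexa Fluor 680. Imaging after compound addition used a CQ1 microscope at 37°C and 5% CO2. CellPathfinder machine-learning gating then sorted cells into Hoechst high-intensity objects or normal cells, normal cells into healthy, pyknosed or fragmented nuclei, and pyknosed cells into mitotic or apoptotic, with tubulin, mitochondrial-mass and membrane-permeability phenotypes given as per cents of healthy-nucleus cells.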

[1] = 12 h, 1 µM, compound concentration 1 uM
[2] = 12 h, 10 µM, compound concentration 10 uM
[3] = 24 h, 1 µM, compound concentration 1 uM
[4] = 24 h, 10 µM, compound concentration 10 uM
[5] = 48 h, 1 µM, compound concentration 1 uM
[6] = 48 h, 10 µM, compound concentration 10 uM

CN(C)C(=O)Cn1cc(-c2ccc(-c3cncc4ccccc34)cc2)cn1
Population Apoptotic (%) [1]: 52% and 40% | Population Fragmented Nuclei (%) [1]: 5% and 4% | Population Healthy Nuclei (%) [1]: 81% and 80% | Population Hoechst High Intensity Objects (%) [1]: 7% and 2% | Population Membrane Permeable-Phenotype (%) [1]: 0% | Population Mitochondria Different-Phenotype (%) [1]: 50% and 58% | Population Mitotic Cells (%) [1]: 47% and 59% | Population Normal (%) [1]: 92% and 97% | Population Pyknosed Nuclei (%) [1]: 12% and 14% | Population Tubulin-Different-Phenotype (%) [1]: 35% and 23% | Total Cell Count [1]: 411 and 337 | Population Apoptotic (%) [2]: 48% and 69% | Population Fragmented Nuclei (%) [2]: 8% | Population Healthy Nuclei (%) [2]: 73% and 76% | Population Membrane Permeable-Phenotype (%) [2]: 0% | Population Mitochondria Different-Phenotype (%) [2]: 65% and 69% | Population Mitotic Cells (%) [2]: 51% and 30% | Population Normal (%) [2]: 93% and 80% | Population Pyknosed Nuclei (%) [2]: 17% and 15% | Population Tubulin-Different-Phenotype (%) [2]: 47% and 43% | Total Cell Count [2]: 264 and 321 | Population Apoptotic (%) [3]: 47% and 40% | Population Fragmented Nuclei (%) [3]: 10% and 6% | Population Healthy Nuclei (%) [3]: 79% and 82% | Population Hoechst High Intensity Objects (%) [3]: 6% and 7% | Population Membrane Permeable-Phenotype (%) [3]: 0% | Population Mitochondria Different-Phenotype (%) [3]: 38% and 45% | Population Mitotic Cells (%) [3]: 52% and 60% | Population Normal (%) [3]: 93% and 92% | Population Pyknosed Nuclei (%) [3]: 10% | Population Tubulin-Different-Phenotype (%) [3]: 24% and 23% | Total Cell Count [3]: 498 and 355 | Population Apoptotic (%) [4]: 48% and 45% | Population Fragmented Nuclei (%) [4]: 9% and 10% | Population Healthy Nuclei (%) [4]: 75% | Population Hoechst High Intensity Objects (%) [4]: 6% and 14% | Population Membrane Permeable-Phenotype (%) [4]: 0% | Population Mitochondria Different-Phenotype (%) [4]: 65% and 53% | Population Mitotic Cells (%) [4]: 51% and 54% | Population Normal (%) [4]: 93% and 85% | Population Pyknosed Nuclei (%) [4]: 14% and 13% | Population Tubulin-Different-Phenotype (%) [4]: 44% and 30% | Total Cell Count [4]: 283 and 362 | Population Apoptotic (%) [5]: 35% and 60% | Population Fragmented Nuclei (%) [5]: 19% and 11% | Population Healthy Nuclei (%) [5]: 74% and 82% | Population Hoechst High Intensity Objects (%) [5]: 8% and 5% | Population Membrane Permeable-Phenotype (%) [5]: 1% and 0% | Population Mitochondria Different-Phenotype (%) [5]: 40% and 32% | Population Mitotic Cells (%) [5]: 64% and 39% | Population Normal (%) [5]: 91% and 94% | Population Pyknosed Nuclei (%) [5]: 6% and 5% | Population Tubulin-Different-Phenotype (%) [5]: 25% and 17% | Total Cell Count [5]: 554 and 430 | Population Apoptotic (%) [6]: 66% and 59% | Population Fragmented Nuclei (%) [6]: 23% | Population Healthy Nuclei (%) [6]: 63% and 70% | Population Hoechst High Intensity Objects (%) [6]: 11% and 8% | Population Membrane Permeable-Phenotype (%) [6]: 0% | Population Mitochondria Different-Phenotype (%) [6]: 56% and 43% | Population Mitotic Cells (%) [6]: 33% and 40% | Population Normal (%) [6]: 88% and 91% | Population Pyknosed Nuclei (%) [6]: 12% and 6% | Population Tubulin-Different-Phenotype (%) [6]: 30% and 23% | Total Cell Count [6]: 379 and 429

C[C@H](NC(=O)CNC(=O)c1cccc(Cl)c1)c1ccccc1
Population Apoptotic (%) [1]: 33% and 48% | Population Fragmented Nuclei (%) [1]: 5% and 6% | Population Healthy Nuclei (%) [1]: 79% and 84% | Population Hoechst High Intensity Objects (%) [1]: 8% and 4% | Population Membrane Permeable-Phenotype (%) [1]: 0% | Population Mitochondria Different-Phenotype (%) [1]: 39% and 52% | Population Mitotic Cells (%) [1]: 66% and 51% | Population Normal (%) [1]: 91% and 95% | Population Pyknosed Nuclei (%) [1]: 15% and 9% | Population Tubulin-Different-Phenotype (%) [1]: 29% and 17% | Total Cell Count [1]: 449 and 384 | Population Apoptotic (%) [2]: 41% and 58% | Population Fragmented Nuclei (%) [2]: 6% and 7% | Population Healthy Nuclei (%) [2]: 76% and 77% | Population Hoechst High Intensity Objects (%) [2]: 7% and 13% | Population Membrane Permeable-Phenotype (%) [2]: 0% | Population Mitochondria Different-Phenotype (%) [2]: 54% and 61% | Population Mitotic Cells (%) [2]: 58% and 41% | Population Normal (%) [2]: 92% and 86% | Population Pyknosed Nuclei (%) [2]: 17% and 15% | Population Tubulin-Different-Phenotype (%) [2]: 39% and 33% | Total Cell Count [2]: 362 and 272 | Population Apoptotic (%) [3]: 23% and 45% | Population Fragmented Nuclei (%) [3]: 9% and 7% | Population Healthy Nuclei (%) [3]: 80% and 84% | Population Hoechst High Intensity Objects (%) [3]: 4% and 2% | Population Membrane Permeable-Phenotype (%) [3]: 1% and 0% | Population Mitochondria Different-Phenotype (%) [3]: 25% and 32% | Population Mitotic Cells (%) [3]: 76% and 54% | Population Normal (%) [3]: 95% and 97% | Population Pyknosed Nuclei (%) [3]: 10% and 7% | Population Tubulin-Different-Phenotype (%) [3]: 15% and 9% | Total Cell Count [3]: 646 and 476 | Population Apoptotic (%) [4]: 43% and 58% | Population Fragmented Nuclei (%) [4]: 9% and 10% | Population Healthy Nuclei (%) [4]: 77% and 78% | Population Hoechst High Intensity Objects (%) [4]: 4% and 9% | Population Membrane Permeable-Phenotype (%) [4]: 0% | Population Mitochondria Different-Phenotype (%) [4]: 39% and 49% | Population Mitotic Cells (%) [4]: 56% and 41% | Population Normal (%) [4]: 95% and 90% | Population Pyknosed Nuclei (%) [4]: 12% and 11% | Population Tubulin-Different-Phenotype (%) [4]: 25% and 19% | Total Cell Count [4]: 505 and 303 | Population Apoptotic (%) [5]: 19% and 30% | Population Fragmented Nuclei (%) [5]: 13% | Population Healthy Nuclei (%) [5]: 80% and 81% | Population Hoechst High Intensity Objects (%) [5]: 3% and 2% | Population Membrane Permeable-Phenotype (%) [5]: 0% and 2% | Population Mitochondria Different-Phenotype (%) [5]: 15% and 16% | Population Mitotic Cells (%) [5]: 80% and 70% | Population Normal (%) [5]: 96% and 97% | Population Pyknosed Nuclei (%) [5]: 5% | Population Tubulin-Different-Phenotype (%) [5]: 12% and 6% | Total Cell Count [5]: 984 and 606 | Population Apoptotic (%) [6]: 44% and 35% | Population Fragmented Nuclei (%) [6]: 15% and 19% | Population Healthy Nuclei (%) [6]: 77% and 72% | Population Hoechst High Intensity Objects (%) [6]: 1% and 2% | Population Membrane Permeable-Phenotype (%) [6]: 0% | Population Mitochondria Different-Phenotype (%) [6]: 26% and 28% | Population Mitotic Cells (%) [6]: 55% and 64% | Population Normal (%) [6]: 98% and 97% | Population Pyknosed Nuclei (%) [6]: 7% | Population Tubulin-Different-Phenotype (%) [6]: 18% and 16% | Total Cell Count [6]: 735 and 462

— ChEMBL document CHEMBL5724801, “EUbOPEN Chemogenomics Library - Multiplex” (2024)
